{"source": "PubChem BioAssay", "note": "Active and inactive are the calls of the source.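 The calls were made as follows, unless noted: active = growth inhibition above 25% in both replicates, a cutoff set 3 SD above the mean; inconclusive = above 25% in only one replicate; inactive = the rest.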", "data": [{"test": "S. cerevisiae growth inhibition in permissive medium (OD615), pilot counter-assay for S. cerevisiae lifespan shortening project, permissive growth control (AID 705)", "settings": "OD615, 24 h, at 10 µM, hits give high values", "method_in_brief": "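System: Engineered DeaD yeast | Buffer or medium: SC raffinose/galactose permissive medium | Doses: 10 µM single dose, 0.25% DMSO | Times: 24 h exposure, 30 °C | Measured by: OD615 turbidity read | Read-out: Yeast growth inhibition indicated by reduced 24 h OD615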", "values": [{"smiles": "Nc1nc(Nc2ccccc2Br)nc(C(F)(F)F)n1", "growth inhibition": "-3.56% (inactive)"}, {"smiles": "O=C(c1ccc(F)cc1)c1cn[nH]c1-c1ccccc1O", "growth inhibition": "-15.3% (inactive)"}, {"smiles": "CC(C)NC(=O)CCCc1ccccc1", "growth inhibition": "-8% (inactive)"}, {"smiles": "COc1ccc(C2N(c3ccc(Cl)cc3)C(=O)C3CCCN32)cc1", "note": "(stereo not given)", "growth inhibition": "1.46% (inactive)"}, {"smiles": "Cn1c(CCNC(=O)C(C)(C)C)nc2ccccc21", "growth inhibition": "-4.42% (inactive)"}, {"smiles": "CCCCN1C(=O)C(O)(CC(=O)c2ccccc2OC)c2ccccc21", "note": "(stereo not given)", "growth inhibition": "-13.7% (inactive)"}, {"smiles": "CCC(=O)Nc1c2c(nn1-c1ccc(F)cc1)CS(=O)C2", "note": "(stereo not given)", "growth inhibition": "-7.18% (inactive)"}, {"smiles": "O=C(Cn1c(=O)oc2cc(S(=O)(=O)N3CCOCC3)ccc21)N1CCc2ccccc2C1", "growth inhibition": "-5.1% (inactive)"}, {"smiles": "O=C(CCCN1C(=O)c2ccccc2C1=O)Nc1ccccc1C(=O)N1CCOCC1", "growth inhibition": "-5.06% (inactive)"}, {"smiles": "CCCCn1c(CCC(=O)O)ccc1-c1cccs1", "growth inhibition": "6.82% (inactive)"}, {"smiles": "FC(F)(F)c1nnc2ccc(-n3ccnc3)nn12", "growth inhibition": "-9.92% (inactive)"}, {"smiles": "CCOC(=O)C1Cc2ccccc2C(=O)O1", "note": "(stereo not given)", "growth inhibition": "-4.84% (inactive)"}, {"smiles": "Cc1ccc(N2CCN(C(=O)c3ccccc3F)CC2)c(C)c1", "growth inhibition": "-12.4% (inactive)"}, {"smiles": "CN=C1SC(CC(=O)Nc2ccccc2F)C(=O)N1C", "note": "(stereo not given)", "growth inhibition": "0.635% (inactive)"}, {"smiles": "CC(=O)Nc1ccc(NC(=O)c2oc3cc(C)c(C)cc3c2C)cc1", "growth inhibition": "-7.1% (inactive)"}, {"smiles": "CC(=O)Nc1ccc(S(=O)(=O)Nc2cccc(C(=O)NC(C)(C)C)c2)cc1", "growth inhibition": "-5.5% (inactive)"}, {"smiles": "CCc1nnc(NC(=O)CCC(=O)O)s1", "growth inhibition": "-7.04% (inactive)"}, {"smiles": "OC(COc1ccc(Cl)c2ccccc12)CN1CCN(c2ccccn2)CC1", "note": "(stereo not given)", "growth inhibition": "-5.89% (inactive)"}, {"smiles": "CC1(C)CC(=O)C=C(NCCCNC2CCCCC2)C1", "growth inhibition": "-9.9% (inactive)"}, {"smiles": "Cc1cc(Nc2ccc(F)cc2)n2nc(C)nc2n1", "growth inhibition": "-2.01% (inactive)"}, {"smiles": "Cc1cc(C(=O)N2CCN(C(c3ccccc3)c3ccccc3)CC2)on1", "growth inhibition": "-11.2% (inactive)"}, {"smiles": "COc1cccc(C2NC(CCSC)(C(=O)O)C3C(=O)N(C(C)C)C(=O)C23)c1O", "note": "(stereo not given)", "growth inhibition": "-1.2% (inactive)"}, {"smiles": "CC1CC(C)CN(S(=O)(=O)c2cccc3cccnc23)C1", "note": "(stereo not given)", "growth inhibition": "-4.23% (inactive)"}, {"smiles": "COc1ccc(NS(=O)(=O)c2ccc3c(c2)oc(=O)n3C)c(OC)c1", "growth inhibition": "-16.1% (inactive)"}, {"smiles": "Cc1ccc(-c2nc(CS(=O)(=O)CC(=O)N3CC(C)CC(C)C3)c(C)o2)cc1", "note": "(stereo not given)", "growth inhibition": "0.15% (inactive)"}, {"smiles": "COc1ccc(-n2c(Cn3c(=O)sc4ccccc43)nnc2SCC(=O)N2CCCC2)cc1", "growth inhibition": "-1.82% (inactive)"}, {"smiles": "CC(C)c1ccccc1NC(=O)CCCC(=O)O", "growth inhibition": "-2.18% (inactive)"}, {"smiles": "CCc1ccc(C2CC(c3ccccc3)Nc3nc(N)nn32)cc1", "note": "(stereo not given)", "growth inhibition": "-5.9% (inactive)"}, {"smiles": "COc1cccc(-c2csc(NC(=O)C3CC3)n2)c1", "growth inhibition": "1.37% (inactive)"}, {"smiles": "CCC(C)N1C(=O)CCC1C(=O)NCc1ccc2c(c1)OCO2", "note": "(stereo not given)", "growth inhibition": "-0.51% (inactive)"}, {"smiles": "C=CCSC1=C(C#N)C(c2ccc(OCC)cc2)CC(=O)N1", "note": "(stereo not given)", "growth inhibition": "-11.9% (inactive)"}, {"smiles": "COC(=O)C1C(=O)C=C(N2CCOCC2)CC1(C)C", "note": "(stereo not given)", "growth inhibition": "-10.6% (inactive)"}, {"smiles": "CCOCCCNC(=O)C(NC(=O)C1CCC(=O)N1)c1ccc(C)cc1", "note": "(stereo not given)", "growth inhibition": "-2.92% (inactive)"}, {"smiles": "CC(C)N(CCc1ccncc1)C(=O)Nc1ccc(Cl)c(Cl)c1", "growth inhibition": "-4.55% (inactive)"}, {"smiles": "C=CCn1c(C)nc2c(c1=O)c1nc3ccccc3nc1n2-c1ccc(C)cc1", "growth inhibition": "-4.19% (inactive)"}, {"smiles": "COC(=O)c1ccccc1NC(=O)Cn1cc2c(n1)CCC(C)C2", "note": "(stereo not given)", "growth inhibition": "0.34% (inactive)"}, {"smiles": "Cc1cccc(-n2c(CNC(=O)c3ccccc3)nnc2SCC(=O)Nc2nccs2)c1", "growth inhibition": "4.21% (inactive)"}, {"smiles": "CCc1nnc(NC(=O)CSc2nnc(Cc3cccn3C)n2C)s1", "growth inhibition": "5.43% (inactive)"}, {"smiles": "CC(=O)c1ccc(N2CCN(C(=O)c3cc4c(=O)n(C)c5ccccc5c4n3C)CC2)cc1", "growth inhibition": "-6.79% (inactive)"}, {"smiles": "O=C(c1cc(-c2cccc(O)c2)on1)N1CCc2ccccc2C1", "growth inhibition": "-7.54% (inactive)"}]}, {"test": "S. cerevisiae growth inhibition in restrictive medium, OD615, pilot screen, restrictive growth control, yeast lifespan reduction project (AID 706;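 active = growth inhibition above a set limit, 3 SD over mean compound inhibition, in both replicates, cut at about 43% in these data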;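 also: modified DeaD lifespan yeast strain shifted to restrictive glucose medium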)", "settings": "OD615, 48 h, at 10 µM, hits give high values", "method_in_brief": "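Assay system: engineered S. cerevisiae DeaD strain; Buffer or medium: CSMM-D glucose medium; Dosing: 10 µM compound, 0.25% DMSO; Times: cell pre-growth 4 h, compound exposure 48 h, 30 °C; Detection: absorbance (optical density) measured at 615 nm.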", "values": [{"smiles": "Nc1nc(Nc2ccccc2Br)nc(C(F)(F)F)n1", "growth inhibition": "4.02% (inactive)"}, {"smiles": "O=C(c1ccc(F)cc1)c1cn[nH]c1-c1ccccc1O", "growth inhibition": "-15.9% (inactive)"}, {"smiles": "CC(C)NC(=O)CCCc1ccccc1", "growth inhibition": "-14.1% (inactive)"}, {"smiles": "COc1ccc(C2N(c3ccc(Cl)cc3)C(=O)C3CCCN32)cc1", "note": "(stereo not given)", "growth inhibition": "0.035% (inactive)"}, {"smiles": "Cn1c(CCNC(=O)C(C)(C)C)nc2ccccc21", "growth inhibition": "-7.26% (inactive)"}, {"smiles": "CCCCN1C(=O)C(O)(CC(=O)c2ccccc2OC)c2ccccc21", "note": "(stereo not given)", "growth inhibition": "-5.6% (inactive)"}, {"smiles": "CCC(=O)Nc1c2c(nn1-c1ccc(F)cc1)CS(=O)C2", "note": "(stereo not given)", "growth inhibition": "1.07% (inactive)"}, {"smiles": "O=C(Cn1c(=O)oc2cc(S(=O)(=O)N3CCOCC3)ccc21)N1CCc2ccccc2C1", "growth inhibition": "-8.57% (inactive)"}, {"smiles": "O=C(CCCN1C(=O)c2ccccc2C1=O)Nc1ccccc1C(=O)N1CCOCC1", "growth inhibition": "2.61% (inactive)"}, {"smiles": "CCCCn1c(CCC(=O)O)ccc1-c1cccs1", "growth inhibition": "10.6% (inactive)"}, {"smiles": "FC(F)(F)c1nnc2ccc(-n3ccnc3)nn12", "growth inhibition": "-28.6% (inactive)"}, {"smiles": "CCOC(=O)C1Cc2ccccc2C(=O)O1", "note": "(stereo not given)", "growth inhibition": "-2.44% (inactive)"}, {"smiles": "Cc1ccc(N2CCN(C(=O)c3ccccc3F)CC2)c(C)c1", "growth inhibition": "-14.5% (inactive)"}, {"smiles": "CN=C1SC(CC(=O)Nc2ccccc2F)C(=O)N1C", "note": "(stereo not given)", "growth inhibition": "0.465% (inactive)"}, {"smiles": "CC(=O)Nc1ccc(NC(=O)c2oc3cc(C)c(C)cc3c2C)cc1", "growth inhibition": "-17% (inactive)"}, {"smiles": "CC(=O)Nc1ccc(S(=O)(=O)Nc2cccc(C(=O)NC(C)(C)C)c2)cc1", "growth inhibition": "-5.24% (inactive)"}, {"smiles": "CCc1nnc(NC(=O)CCC(=O)O)s1", "growth inhibition": "-5.46% (inactive)"}, {"smiles": "OC(COc1ccc(Cl)c2ccccc12)CN1CCN(c2ccccn2)CC1", "note": "(stereo not given)", "growth inhibition": "-11.6% (inactive)"}, {"smiles": "CC1(C)CC(=O)C=C(NCCCNC2CCCCC2)C1", "growth inhibition": "-7.88% (inactive)"}, {"smiles": "Cc1cc(Nc2ccc(F)cc2)n2nc(C)nc2n1", "growth inhibition": "4.12% (inactive)"}, {"smiles": "Cc1cc(C(=O)N2CCN(C(c3ccccc3)c3ccccc3)CC2)on1", "growth inhibition": "-5.41% (inactive)"}, {"smiles": "COc1cccc(C2NC(CCSC)(C(=O)O)C3C(=O)N(C(C)C)C(=O)C23)c1O", "note": "(stereo not given)", "growth inhibition": "8% (inactive)"}, {"smiles": "CC1CC(C)CN(S(=O)(=O)c2cccc3cccnc23)C1", "note": "(stereo not given)", "growth inhibition": "-6.44% (inactive)"}, {"smiles": "COc1ccc(NS(=O)(=O)c2ccc3c(c2)oc(=O)n3C)c(OC)c1", "growth inhibition": "-28.2% (inactive)"}, {"smiles": "Cc1ccc(-c2nc(CS(=O)(=O)CC(=O)N3CC(C)CC(C)C3)c(C)o2)cc1", "note": "(stereo not given)", "growth inhibition": "4.4% (inactive)"}, {"smiles": "COc1ccc(-n2c(Cn3c(=O)sc4ccccc43)nnc2SCC(=O)N2CCCC2)cc1", "growth inhibition": "17.8% (inactive)"}, {"smiles": "CC(C)c1ccccc1NC(=O)CCCC(=O)O", "growth inhibition": "-0.2% (inactive)"}, {"smiles": "CCc1ccc(C2CC(c3ccccc3)Nc3nc(N)nn32)cc1", "note": "(stereo not given)", "growth inhibition": "-6.06% (inactive)"}, {"smiles": "COc1cccc(-c2csc(NC(=O)C3CC3)n2)c1", "growth inhibition": "13.5% (inactive)"}, {"smiles": "CCC(C)N1C(=O)CCC1C(=O)NCc1ccc2c(c1)OCO2", "note": "(stereo not given)", "growth inhibition": "-0.82% (inactive)"}, {"smiles": "C=CCSC1=C(C#N)C(c2ccc(OCC)cc2)CC(=O)N1", "note": "(stereo not given)", "growth inhibition": "15.4% (inactive)"}, {"smiles": "COC(=O)C1C(=O)C=C(N2CCOCC2)CC1(C)C", "note": "(stereo not given)", "growth inhibition": "-10.2% (inactive)"}, {"smiles": "CCOCCCNC(=O)C(NC(=O)C1CCC(=O)N1)c1ccc(C)cc1", "note": "(stereo not given)", "growth inhibition": "-1.24% (inactive)"}, {"smiles": "CC(C)N(CCc1ccncc1)C(=O)Nc1ccc(Cl)c(Cl)c1", "growth inhibition": "-1.79% (inactive)"}, {"smiles": "C=CCn1c(C)nc2c(c1=O)c1nc3ccccc3nc1n2-c1ccc(C)cc1", "growth inhibition": "-2.97% (inactive)"}, {"smiles": "COC(=O)c1ccccc1NC(=O)Cn1cc2c(n1)CCC(C)C2", "note": "(stereo not given)", "growth inhibition": "-0.81% (inactive)"}, {"smiles": "Cc1cccc(-n2c(CNC(=O)c3ccccc3)nnc2SCC(=O)Nc2nccs2)c1", "growth inhibition": "15.6% (inactive)"}, {"smiles": "CCc1nnc(NC(=O)CSc2nnc(Cc3cccn3C)n2C)s1", "growth inhibition": "30.4% (inactive)"}, {"smiles": "CC(=O)c1ccc(N2CCN(C(=O)c3cc4c(=O)n(C)c5ccccc5c4n3C)CC2)cc1", "growth inhibition": "-16.3% (inactive)"}, {"smiles": "O=C(c1cc(-c2cccc(O)c2)on1)N1CCc2ccccc2C1", "growth inhibition": "-17.6% (inactive)"}]}]}
